≈ marks a conversion by molar mass, not a printed value. Calls of active or inactive are those of the source.
Columns and labels:
Candida parapsilosis [1] = assay: Antimicrobial activity against Candida parapsilosis BR-A28 grown as planktonic cell assessed as paradoxical growth after 48 hrs by XTT reduction assay; type: functional, organism-based
Summary of the method: (§1)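 Planktonic broth microdilution followed CLSI M27-A2, with caspofungin dissolved in water. After 48 h, XTT-menadione was added to each well and plates were incubated 1 h at 35°C in the dark. Cells were pelleted by centrifugation and the supernatant was read at 490 nm. MIC was the lowest concentration giving a 50% drop in metabolic activity versus the drug-free control. PG was ≥20% of drug-free activity above the MIC.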

Candida orthopsilosis [2] = assay: Antimicrobial activity against Candida orthopsilosis BR-A39 grown as planktonic cell assessed as paradoxical growth after 48 hrs by XTT reduction assay; type: functional, organism-based
Summary of the method: (§2)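 Planktonic cells were tested by CLSI M27-A2 broth microdilution with caspofungin in water, incubated 48 h. XTT-menadione was added to each well, plates were held 1 h at 35°C in the dark and centrifuged, and supernatant absorbance was read at 490 nm. MIC was defined as 50% decrease in metabolic activity versus drug-free control. PG was defined as ≥20% of control activity at concentrations above MIC.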

Candida parapsilosis [3] = assay: Antimicrobial activity against Candida parapsilosis BR-A25 grown as biofilm after 48 hrs by XTT reduction assay; type: functional; settings: Lodderomyces parapsilosis
Summary of the method: (§3)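 Isolates were grown on Sabouraud agar (30°C, 24 h), then overnight in RPMI 1640 with MOPS, pH 7.0, at 35°C with shaking. Cells were washed and set to ~1 × 10^7 cells/ml, attached 1.5 h at 37°C, and grown 24 h. Biofilms were then exposed to caspofungin in 10 twofold dilutions (2–1,024 μg/ml) for 48 h at 35°C with shaking. Read-out was XTT-menadione, 1 h, 35°C, dark, A490, cell-free blank subtracted. MIC was the 50% drop in activity versus drug-free control. Tested in duplicate.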

Candida albicans [4] = assay: Effect on morphology in Candida albicans grown as biofilm assessed as rounding and clumping at 32 ug/ml after 48 hrs; type: functional, organism-based
Summary of the method: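 Biofilms formed in RPMI 1640 wells were exposed to caspofungin for 48 h and compared with drug-free control wells. Wells were examined in the plate under an inverted light microscope at ×200 and photographed.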

Candida metapsilosis [5] = assay: Antimicrobial activity against Candida metapsilosis BR-A40 grown as biofilm after 48 hrs by XTT reduction assay; type: functional; settings: Lodderomyces metapsilosis
Summary of the method: (§4)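 Sabouraud-grown cells were shaken overnight (18 h, 120 rpm, 35°C) in RPMI 1640 with MOPS at pH 7.0, then washed and set at ~1 × 10^7 cells/ml. Attachment lasted 1.5 h at 37°C, and growth ran 24 h before challenge. Caspofungin was added in RPMI at 2–1,024 μg/ml (10 doublings) for 48 h at 35°C with shaking. XTT-menadione was read at 490 nm after 1 h at 35°C in the dark, with blank wells subtracted. MIC was taken as 50% reduction versus drug-free wells, and PG as >50% of control above MIC. Assays were run in duplicate.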

Candida parapsilosis [6] = assay: Antimicrobial activity against Candida parapsilosis BR-A29 grown as biofilm assessed as concentration producing paradoxical growth after 48 hrs by XTT reduction assay; type: functional
Summary of the method: (§5)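 Clinical isolates were grown overnight (18 h, 35°C, 120 rpm) in RPMI 1640 with MOPS, pH 7.0, then washed and set to ~1 × 10^7 cells/ml. Cells attached for 1.5 h at 37°C, 75 rpm, then biofilms grew 24 h. Caspofungin was given as doubling dilutions of 2–1,024 μg/ml for 48 h at 35°C, 75 rpm. Read-out was XTT-menadione in PBS, 1 h at 35°C in the dark, A490, cell-free blank subtracted. MIC was a 50% drop in activity versus drug-free; PG was >50% of control above MIC. Run in duplicate.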

Candida orthopsilosis [7] = assay: Antimicrobial activity against Candida orthopsilosis BR-A37 grown as biofilm after 48 hrs by XTT reduction assay; type: functional; settings: Lodderomyces orthopsilosis; summary of the method: as §3
Candida albicans [8] = assay: Effect on morphology in Candida albicans grown as planktonic cells assessed as inhibition of hyphae and pseudohyphae at 16 ug/ml after 48 hrs; type: functional, organism-based
Summary of the method: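 Cells were taken from caspofungin-containing and drug-free wells of the planktonic broth microdilution test after 48 h. They were examined by light microscopy at ×400.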

Candida orthopsilosis [9] = assay: Antimicrobial activity against Candida orthopsilosis BR-A35 grown as biofilm after 48 hrs by XTT reduction assay; type: functional; settings: Lodderomyces orthopsilosis; summary of the method: as §3
Candida albicans [10] = assay: Antimicrobial activity against Candida albicans BR-A2 grown as planktonic cell after 48 hrs by XTT reduction assay; type: functional
Summary of the method: (§6)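 Planktonic broth microdilution followed CLSI M27-A2, with caspofungin dissolved in water. After 48 h, XTT-menadione was added to the wells and plates were kept 1 h at 35°C in the dark. Plates were then centrifuged and supernatant A490 was read. MIC was the lowest concentration giving a 50% decrease in metabolic activity versus drug-free control. Paradoxical growth was defined as ≥20% of control activity above the MIC.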

Candida orthopsilosis [11] = assay: Antimicrobial activity against Candida orthopsilosis BR-A35 grown as planktonic cell after 48 hrs by XTT reduction assay; type: functional; settings: Lodderomyces orthopsilosis; summary of the method: as §2
Candida albicans [12] = assay: Antimicrobial activity against Candida albicans BR-A4 grown as biofilm after 48 hrs by XTT reduction assay; type: functional; summary of the method: as §3
Candida orthopsilosis [13] = assay: Antimicrobial activity against Candida orthopsilosis BR-A32 grown as planktonic cell after 48 hrs by XTT reduction assay; type: functional; settings: Lodderomyces orthopsilosis; summary of the method: as §6
Candida tropicalis [14] = assay: Antimicrobial activity against Candida tropicalis BR-A24 grown as biofilm assessed as concentration producing paradoxical growth after 48 hrs by XTT reduction assay; type: functional; summary of the method: as §5
Candida parapsilosis [15] = assay: Antimicrobial activity against Candida parapsilosis BR-A25 grown as planktonic cell after 48 hrs by XTT reduction assay; type: functional; settings: Lodderomyces parapsilosis; summary of the method: as §6
Candida orthopsilosis [16] = assay: Antimicrobial activity against Candida orthopsilosis BR-A35 grown as biofilm assessed as concentration producing paradoxical growth after 48 hrs by XTT reduction assay; type: functional; summary of the method: as §4
Candida parapsilosis [17] = assay: Antimicrobial activity against Candida parapsilosis BR-A31 grown as planktonic cell after 48 hrs by XTT reduction assay; type: functional; settings: Lodderomyces parapsilosis; summary of the method: as §6
Candida albicans [18] = assay: Antimicrobial activity against Candida albicans BR-A4 grown as biofilm assessed as concentration producing paradoxical growth after 48 hrs by XTT reduction assay; type: functional; summary of the method: as §4
Candida tropicalis [19] = assay: Antimicrobial activity against Candida tropicalis BR-A8 grown as planktonic cell after 48 hrs by XTT reduction assay; type: functional; summary of the method: as §6
Candida orthopsilosis [20] = assay: Antimicrobial activity against Candida orthopsilosis BR-A36 grown as biofilm assessed as concentration producing paradoxical growth after 48 hrs by XTT reduction assay; type: functional; summary of the method: as §4
Candida tropicalis [21] = assay: Antimicrobial activity against Candida tropicalis BR-A8 grown as planktonic cell assessed as concentration producing paradoxical growth after 48 hrs by XTT reduction assay; type: functional; summary of the method: as §1
Candida parapsilosis [22] = assay: Antimicrobial activity against Candida parapsilosis BR-A30 grown as biofilm assessed as paradoxical growth after 48 hrs by XTT reduction assay; type: functional, organism-based; summary of the method: as §5
Candida orthopsilosis [23] = assay: Antimicrobial activity against Candida orthopsilosis BR-A39 grown as planktonic cell after 48 hrs by XTT reduction assay; type: functional; settings: Lodderomyces orthopsilosis; summary of the method: as §6
Candida parapsilosis [24] = assay: Antimicrobial activity against Candida parapsilosis BR-A27 grown as biofilm after 48 hrs by XTT reduction assay; type: functional; settings: Lodderomyces parapsilosis; summary of the method: as §5
Candida parapsilosis [25] = assay: Antimicrobial activity against Candida parapsilosis BR-A30 grown as biofilm after 48 hrs by XTT reduction assay; type: functional; settings: Lodderomyces parapsilosis; summary of the method: as §5
Candida metapsilosis [26] = assay: Antimicrobial activity against Candida metapsilosis BR-A40 grown as planktonic cell after 48 hrs by XTT reduction assay; type: functional; settings: Lodderomyces metapsilosis; summary of the method: as §2
Candida tropicalis [27] = assay: Antimicrobial activity against Candida tropicalis BR-A20 grown as planktonic cell after 48 hrs by XTT reduction assay; type: functional; summary of the method: as §1
Candida parapsilosis [28] = assay: Antimicrobial activity against Candida parapsilosis BR-A28 grown as biofilm after 48 hrs by XTT reduction assay; type: functional; settings: Lodderomyces parapsilosis; summary of the method: as §3

Question: How did the Activity (Candida parapsilosis [1]) turn out when `CC[C@H](C)C[C@H](C)CCCCCCCCC(=O)N[C@H]1C[C@@H](O)[C@@H](NCCN)NC(=O)[C@@H]2[C@@H](O)CCN2C(=O)[C@H]([C@H](O)CCN)NC(=O)[C@H]([C@H](O)[C@@H](O)c2ccc(O)cc2)NC(=O)[C@@H]2C[C@@H](O)CN2C(=O)[C@H]([C@@H](C)O)NC1=O` [CASPOFUNGIN] was run?
Answer: The Activity was “inactive”.

Question: What about the Activity (Candida orthopsilosis [2]) of the same compound?
Answer: Its Activity is “inactive”.

Question: And the MIC (Candida parapsilosis [3])?
Answer: Its MIC is 2 µg/mL (≈ 1.83 µM).

Question: What about the Activity (Candida albicans [4]) of the same compound?
Answer: Its Activity is “Active”.

Question: And the MIC (Candida metapsilosis [5])?
Answer: The MIC was 2 µg/mL (≈ 1.83 µM).

Question: What about the Activity (Candida parapsilosis [6]) of the same compound?
Answer: Its Activity is 16 µg/mL.

Question: And the MIC (Candida orthopsilosis [7])?
Answer: Its MIC is 2 µg/mL (≈ 1.83 µM).

Question: What about the Activity (Candida albicans [8]) of the same compound?
Answer: The Activity was “Active”.

Question: What about the MIC (Candida orthopsilosis [9]) of the same compound?
Answer: The MIC was 2 µg/mL (≈ 1.83 µM).

Question: And the MIC (Candida albicans [10])?
Answer: The MIC was 0.5 µg/mL (≈ 0.457 µM).

Question: What about the MIC (Candida orthopsilosis [11]) of the same compound?
Answer: Its MIC is 1 µg/mL (≈ 0.915 µM).

Question: What about the MIC (Candida albicans [12]) of the same compound?
Answer: The MIC was 2 µg/mL (≈ 1.83 µM).

Question: And the MIC (Candida orthopsilosis [13])?
Answer: Its MIC is 2 µg/mL (≈ 1.83 µM).

Question: What about the Activity (Candida tropicalis [14]) of the same compound?
Answer: Its Activity is 8 µg/mL.

Question: What about the MIC (Candida parapsilosis [15]) of the same compound?
Answer: Its MIC is 2 µg/mL (≈ 1.83 µM).

Question: And the Activity (Candida orthopsilosis [16])?
Answer: The Activity was 16 µg/mL.

Question: And the MIC (Candida parapsilosis [17])?
Answer: Its MIC is 2 µg/mL (≈ 1.83 µM).

Question: What about the Activity (Candida albicans [18]) of the same compound?
Answer: Its Activity is 16 µg/mL.

Question: What about the MIC (Candida tropicalis [19]) of the same compound?
Answer: Its MIC is 1 µg/mL (≈ 0.915 µM).

Question: What about the Activity (Candida orthopsilosis [20]) of the same compound?
Answer: Its Activity is 16 µg/mL.

Question: And the Activity (Candida tropicalis [21])?
Answer: The Activity was 8 µg/mL.

Question: What about the Activity (Candida parapsilosis [22]) of the same compound?
Answer: The Activity was “Active”.

Question: And the MIC (Candida orthopsilosis [23])?
Answer: Its MIC is 2 µg/mL (≈ 1.83 µM).

Question: And the MIC (Candida parapsilosis [24])?
Answer: Its MIC is 256 µg/mL (≈ 234 µM).

Question: What about the MIC (Candida parapsilosis [25]) of the same compound?
Answer: Its MIC is 256 µg/mL (≈ 234 µM).

Question: And the MIC (Candida metapsilosis [26])?
Answer: Its MIC is 1 µg/mL (≈ 0.915 µM).

Question: What about the MIC (Candida tropicalis [27]) of the same compound?
Answer: Its MIC is 0.5 µg/mL (≈ 0.457 µM).

Question: What about the MIC (Candida parapsilosis [28]) of the same compound?
Answer: Its MIC is 2 µg/mL (≈ 1.83 µM).
